Test results reported in ChEMBL document CHEMBL3745600, “2-Amino-thiophene derivatives present antileishmanial activity mediated by apoptosis and immunomodulation in vitro” (Eur J Med Chem, 2015).
Converted amounts (≈) assume the structure as drawn. The source made the active and inactive calls. No cut-off for these calls is given here.

Experiments:
Leishmania amazonensis [1] = assay: Antileishmanial activity against promastigotes of Leishmania amazonensis IFLA/BR/67/PH8 assessed as induction of necrosis using Annexin-V-FITC/PI staining at 4 times IC50 after 4 hrs by flow cytometry (reference value: 2.6%); format: functional
Leishmania amazonensis [2] = assay: Antileishmanial activity against promastigotes of Leishmania amazonensis IFLA/BR/67/PH8 assessed as induction of late apoptosis using Annexin-V/PI staining at IC50 after 4 hrs by flow cytometry (reference value: 12.05%); format: functional
[3] = Selectivity index, ratio of HC50 for human RBC to IC50 for promastigotes of Leishmania amazonensis IFLA/BR/67/PH8
In short: (§1)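 Promastigote values came from haemocytometer counts after 72 h at 25°C. Axenic amastigote values came from MTT readings after 24 h at 32°C, using amastigotes differentiated at pH 4.6. All 50% values were obtained by probit regression.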

[4] = Toxicity in human RBC assessed as induction of hemolytic activity after 1 hr by spectrometer analysis; format: cell-based, Erythrocyte; details: red blood cells (RBC)
In short: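 A 5% suspension of human erythrocytes in PBS was mixed 4:1 with serial compound dilutions and incubated 1 h at 37°C. The reaction was stopped with PBS (pH 7.2) and spun 10 min at 1000 x g, and supernatant absorbance was read at 540 nm. Haemolysis was expressed relative to a drug-free blank and to water-induced total lysis. HC50 was obtained by probit regression.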

Leishmania amazonensis [5] = assay: Antileishmanial activity against promastigotes of Leishmania amazonensis IFLA/BR/67/PH8 assessed as induction of necrosis using Annexin-V-FITC/PI staining at 2 times IC50 after 4 hrs by flow cytometry (reference value: 2.6%); format: functional
Leishmania amazonensis [6] = assay: Antileishmanial activity against axenic amastigotes of Leishmania amazonensis IFLA/BR/67/PH8 infected in Swiss mouse peritoneal macrophages assessed as reduction of survival rate after 72 hrs by light microscopy analysis; format: functional, organism-based
In short: (§2)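 Peritoneal macrophages were plated on glass coverslips at 1 x 10^6 cells/mL in supplemented RPMI 1640 and allowed to adhere for 2 h at 34°C, 5% CO₂. They were infected for 3 h with stationary-phase promastigotes at 10 parasites per macrophage, washed with PBS, then exposed to compound for 24 or 72 h. Coverslips were fixed and Panoptic-stained, and 300 macrophages per coverslip were counted by light microscopy. EC50 was derived by probit regression.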

[7] = Selectivity index, ratio of CC50 for Swiss mouse peritoneal macrophages to EC50 for axenic amastigotes of Leishmania amazonensis IFLA/BR/67/PH8; in short: as §1
Leishmania amazonensis [8] = assay: Antileishmanial activity against promastigotes of Leishmania amazonensis IFLA/BR/67/PH8 assessed as induction of early apoptosis using Annexin-V staining at 4 times IC50 after 4 hrs by flow cytometry (reference value: 8.3%); format: functional
Leishmania amazonensis [9] = assay: Antileishmanial activity against promastigotes of Leishmania amazonensis IFLA/BR/67/PH8 assessed as viable cells using Annexin-V staining at 4 times IC50 after 4 hrs by flow cytometry (reference value: 77%); format: functional
Leishmania amazonensis [10] = assay: Antileishmanial activity against promastigotes of Leishmania amazonensis IFLA/BR/67/PH8 after 72 hrs by Neubauer haemocytometer counting; details: IFLA/BR/67/PH8, 72 h
[11] = Cytotoxicity against Swiss mouse peritoneal macrophages after 24 hrs by MTT assay; format: cell-based, Peritoneal macrophage cell
In short: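 Macrophages were collected from Swiss mice 5 days after thioglycollate (3%) elicitation. About 1 x 10^6 cells per well were incubated in RPMI 1640 with 10% heat-inactivated FBS and compound for 24 h at 37°C, 5% CO₂. MTT was added for 4 h, followed by 10% SDS, and absorbance was read at 540 nm. CC50 was obtained by probit regression.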

Leishmania amazonensis [12] = assay: Antileishmanial activity against promastigotes of Leishmania amazonensis IFLA/BR/67/PH8 assessed as induction of early apoptosis using Annexin-V staining at 2 times IC50 after 4 hrs by flow cytometry (reference value: 8.3%); format: functional
Leishmania amazonensis [13] = assay: Antileishmanial activity against axenic amastigotes of Leishmania amazonensis IFLA/BR/67/PH8 after 24 hrs by MTT assay; details: IFLA/BR/67/PH8, 24 h
Leishmania amazonensis [14] = assay: Antileishmanial activity against promastigotes of Leishmania amazonensis IFLA/BR/67/PH8 assessed as induction of late apoptosis using Annexin-V/PI staining at 4 times IC50 after 4 hrs by flow cytometry (reference value: 12.05%); format: functional
Leishmania amazonensis [15] = assay: Antileishmanial activity against promastigotes of Leishmania amazonensis IFLA/BR/67/PH8 assessed as induction of necrosis using Annexin-V-FITC/PI staining at IC50 after 4 hrs by flow cytometry (reference value: 2.6%); format: functional
[16] = Selectivity index, ratio of CC50 for Swiss mouse peritoneal macrophages to IC50 for promastigotes of Leishmania amazonensis IFLA/BR/67/PH8; format: functional; in short: as §1
Leishmania amazonensis [17] = assay: Antileishmanial activity against promastigotes of Leishmania amazonensis IFLA/BR/67/PH8 assessed as induction of late apoptosis using Annexin-V/PI staining at 2 times IC50 after 4 hrs by flow cytometry (reference value: 12.05%); format: functional
Leishmania amazonensis [18] = assay: Antileishmanial activity against promastigotes of Leishmania amazonensis IFLA/BR/67/PH8 assessed as viable cells using Annexin-V staining at IC50 after 4 hrs by flow cytometry (reference value: 77%); format: functional
Leishmania amazonensis [19] = assay: Antileishmanial activity against promastigotes of Leishmania amazonensis IFLA/BR/67/PH8 assessed as viable cells using Annexin-V staining at 2 times IC50 after 4 hrs by flow cytometry (reference value: 77%); format: functional
Leishmania amazonensis [20] = assay: Antileishmanial activity against promastigotes of Leishmania amazonensis IFLA/BR/67/PH8 assessed as induction of DNA fragmentation at IC50 after 24 hrs by agarose gel electrophoresis; format: functional, organism-based
In short: (§3)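 Genomic DNA was extracted with phenol/chloroform and run on agarose with GelRed (1:500) for 1 h at […]. Fragmentation was viewed under UV as a qualitative read-out.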

Leishmania amazonensis [21] = assay: Antileishmanial activity against promastigotes of Leishmania amazonensis IFLA/BR/67/PH8 assessed as induction of early apoptosis using Annexin-V staining at IC50 after 4 hrs by flow cytometry (reference value: 8.3%); format: functional
[22] = Selectivity index, ratio of HC50 for human RBC to IC50 for axenic amastigotes of Leishmania amazonensis IFLA/BR/67/PH8; in short: as §1
Leishmania amazonensis [23] = assay: Antileishmanial activity against promastigotes of Leishmania amazonensis IFLA/BR/67/PH8 assessed as induction of DNA fragmentation at 1 to 4 times IC50 after 24 hrs by agarose gel electrophoresis; format: functional, organism-based; in short: as §3
[24] = tested on: Peritoneal macrophage cell; assay: Immunomodulatory activity in Swiss mouse peritoneal macrophages infected with promastigotes form of Leishmania amazonensis IFLA/BR/67/PH8 assessed as increase of IL-12 production at 6.25 to 25 uM after 72 hrs by sandwich ELISA; format: functional, cell-based
In short: (§4)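 Supernatants came from infected macrophages treated for 72 h at 37°C, 5% CO₂. TNF-α, IL-12 and IL-10 were measured by sandwich ELISA at 450 nm against murine recombinant cytokine standards. NO was estimated as nitrite by the Griess reaction at 540 nm against a sodium nitrite standard. LPS (10 mg/L) served as positive control. Three experiments were run in triplicate.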

[25] = tested on: Peritoneal macrophage cell; assay: Immunomodulatory activity in Swiss mouse peritoneal macrophages infected with promastigotes form of Leishmania amazonensis IFLA/BR/67/PH8 assessed as increase of IL-10 production at 6.25 to 25 uM after 72 hrs by sandwich ELISA; format: functional, cell-based; in short: as §4
Leishmania amazonensis [26] = assay: Antileishmanial activity against axenic amastigotes of Leishmania amazonensis IFLA/BR/67/PH8 infected in Swiss mouse peritoneal macrophages assessed as reduction of survival rate after 24 hrs by light microscopy analysis; format: functional, organism-based; in short: as §2
[27] = tested on: Peritoneal macrophage cell; assay: Immunomodulatory activity in Swiss mouse peritoneal macrophages infected with promastigotes form of Leishmania amazonensis IFLA/BR/67/PH8 assessed as increase of TNFalpha production at 6.25 to 25 uM after 72 hrs by sandwich ELISA; format: functional, cell-based; in short: as §4
Leishmania amazonensis [28] = assay: Antileishmanial activity against axenic amastigotes of Leishmania amazonensis IFLA/BR/67/PH8 infected in Swiss mouse peritoneal macrophages assessed as reduction of survival rate at 50 to 300 mg/L after 24 hrs by light microscopy analysis; format: functional, organism-based; in short: as §2
Leishmania amazonensis [29] = assay: Antileishmanial activity against axenic amastigotes of Leishmania amazonensis IFLA/BR/67/PH8 infected in Swiss mouse peritoneal macrophages assessed as reduction of survival rate at 300 mg/L after 72 hrs by light microscopy analysis; format: functional, organism-based; in short: as §2
[30] = tested on: Peritoneal macrophage cell; assay: Immunomodulatory activity in Swiss mouse peritoneal macrophages infected with promastigotes form of Leishmania amazonensis IFLA/BR/67/PH8 assessed as increase of nitric oxide production at 6.25 to 25 uM after 72 hrs by Griess assay; format: functional, cell-based; in short: as §4
[31] = Ratio of compound HC50 to meglumine antimoniate HC50 for human RBC; format: ADME, cell-based; details: erythrocyte
[32] = Ratio of compound CC50 to meglumine antimoniate CC50 for Swiss mouse peritoneal macrophages; format: ADME, cell-based, Peritoneal macrophage cell

Compound	IC50 (Leishmania amazonensis [10]) [µM]	Activity (Leishmania amazonensis [1]) [%]	Activity (Leishmania amazonensis [2]) [%]	Selectivity Index [3]	HC50 at 1 h [4] [µM]	Activity (Leishmania amazonensis [5]) [%]	Ratio CC50/EC50 [7]	Activity (Leishmania amazonensis [8]) [%]	Activity (Leishmania amazonensis [9]) [%]	CC50 at 24 h [11] [µM]	Activity (Leishmania amazonensis [12]) [%]	EC50 (Leishmania amazonensis [13]) [µM]	Activity (Leishmania amazonensis [14]) [%]	Activity (Leishmania amazonensis [15]) [%]	Ratio CC50/IC50 [16]	Activity (Leishmania amazonensis [17]) [%]	Activity (Leishmania amazonensis [18]) [%]	Activity (Leishmania amazonensis [19]) [%]	Activity (Leishmania amazonensis [21]) [%]	Selectivity Index [22]	other results
N#Cc1c(/N=C/c2cc3cc(Br)ccc3[nH]2)sc2c1CCCCC2	3.65	53.2	9.06	> 219	> 800	22.7	1.59	4.3	15.3	32	5.6	20.1	27.1	6.1	8.77	27.3	79.9	44.3	4.8	> 39.8	Activity (Leishmania amazonensis [6]): Dose-dependent effect; Activity (Leishmania amazonensis [23]): Active; Activity [24]: Active; Activity [25]: inactive; Activity (Leishmania amazonensis [26]): Dose-dependent effect; Activity [27]: Active
Meglumine antimoniate				0.016			1.01								0.04					0.42	Activity (Leishmania amazonensis [28]): inactive; Activity (Leishmania amazonensis [29]): Active
N#Cc1c(/N=C/c2cc3cc(Br)ccc3[nH]2)sc2c1CCCC2	3.37	51.9	12.5	> 237	> 800	21.7	6.12	5.03	15.8	113	5.2	18.5	27.2	3.5	33.6	28.5	76.7		7.1	> 43.2	Activity (Leishmania amazonensis [6]): Dose-dependent effect; Ratio [31]: > 14800; Activity (Leishmania amazonensis [23]): Active; Activity [24]: Active; Activity [25]: inactive; Activity (Leishmania amazonensis [26]): Dose-dependent effect; selectivity ratio [32]: 840; Activity [27]: Active

Continued, in another order:

IC50 (Leishmania amazonensis [10]) [µM]	Compound	Activity (Leishmania amazonensis [1]) [%]	Activity (Leishmania amazonensis [2]) [%]	Selectivity Index [3]	HC50 at 1 h [4] [µM]	Activity (Leishmania amazonensis [5]) [%]	Ratio CC50/EC50 [7]	Activity (Leishmania amazonensis [8]) [%]	Activity (Leishmania amazonensis [9]) [%]	CC50 at 24 h [11] [µM]	Activity (Leishmania amazonensis [12]) [%]	EC50 (Leishmania amazonensis [13]) [µM]	Activity (Leishmania amazonensis [14]) [%]	Activity (Leishmania amazonensis [15]) [%]	Ratio CC50/IC50 [16]	Activity (Leishmania amazonensis [17]) [%]	Activity (Leishmania amazonensis [18]) [%]	Activity (Leishmania amazonensis [19]) [%]	Activity (Leishmania amazonensis [21]) [%]	Selectivity Index [22]	other results
0.17	C[C@@H]1[C@H](O)[C@@H](C)/C=C/C=C/C=C/C=C/C=C/C=C/C=C/[C@H](O[C@@H]2O[C@H](C)[C@@H](O)[C@H](N)[C@@H]2O)C[C@@H]2O[C@](O)(C[C@@H](O)C[C@@H](O)[C@H](O)CC[C@@H](O)C[C@@H](O)CC(=O)O[C@H]1C)C[C@H](O)[C@H]2C(=O)O [AMPHOTERICIN B]	8.6	23.8	68.2	11.6	5.2	0.78	10.3	38.8	0.18	10.4	0.23	42.2	2.8	1.05	38.8	67.2	45.5	6	50.4	EC50 (Leishmania amazonensis [6]; IFLA/BR/67/PH8, 72 h): 169 µg/mL (≈ 183 µM); Activity (Leishmania amazonensis [20]): Active
7.37	N#Cc1c(/N=C/c2cc3ccccc3[nH]2)sc2c1CCCCC2	54.9	11.6	97.9	721	31.6	3.1	4.06	15.7	49.1	3.5	15.8	25.2	12.1	6.65	15.6	72.2	19	4.07	45.5	Activity (Leishmania amazonensis [6]): Dose-dependent effect; Activity (Leishmania amazonensis [23]): Active; Activity [24]: inactive; Activity [30]: inactive; Activity [25]: inactive; Activity (Leishmania amazonensis [26]): Dose-dependent effect; Activity [27]: inactive
